Measurements reported in ChEMBL document CHEMBL4680166, “Dual-functional conjugates improving cancer immunochemotherapy by inhibiting tubulin polymerization and indoleamine-2,3-dioxygenase” (Eur J Med Chem, 2020).
Calls of active or inactive are those of the source. The rule behind the calls is not given here.

Key:
HeLa [1] = assay: Inhibition of IDO1 expression in hIFNgamma-stimulated human HeLa cells assessed as decrease in kynurenine production at 0.1 uM measured after 48 hrs by reverse-phase HPLC analysis; assay type: functional
Method in brief: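 HeLa cells were given fresh L-tryptophan-containing medium with hIFN-γ (25 ng/mL) plus compound for 48 h. Collected cells were treated with 20% trichloroacetic acid and centrifuged. Supernatant analysed by reversed-phase HPLC (ODS column, acetonitrile/water, 1.0 mL/min, […]).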

HUVEC = assay: Cytotoxicity against HUVEC cells assessed as inhibition of cell proliferation measured after 72 hrs by MTT assay; assay type: cell-based; settings: Homo sapiens
Method in brief: (§1)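 Cells (A549, PC-3, HeLa, HUVEC) grown in DMEM with 10% FBS at 37 °C, 5% CO₂. Seeded at 5 × 10⁴ cells/well and allowed 24 h to attach, then exposed 72 h to a concentration series from DMSO stocks. MTT was added for 4 h and formazan dissolved in DMSO, read at 490 nm. Survival taken relative to untreated control. IC50 by Bliss method, three repeats.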

HeLa [2] = assay: Inhibition of IDO1 expression in hIFNgamma-stimulated human HeLa cells at 0.5 uM measured after 24 hrs by western blot assay; assay type: functional
Method in brief: (§2)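 HeLa cells were treated 24 h at 37 °C and lysed in buffer containing PMSF. Protein quantified by BCA, equal amounts separated by SDS-PAGE and transferred to nitrocellulose. Blocked in 5% milk, primary antibodies overnight at 4 °C, peroxidase secondary 2 h at 25 °C. Detection by chemiluminescence, β-actin as loading control.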

[3] = Antitumor immunity against IFN-gamma stimulated human HeLa cells co-cultured with PHA-M-stimulated human PBMC cells assessed as induction of CD3+ T cell proliferation at 0.1 uM preincubated for 2 days measured after co-culturing with PBMC for 6 days by flow cytometry (reference value: 6 to 6.2%); assay type: functional; settings: time 8 day
A549 = assay: Anticancer activity against human A549 cells assessed as inhibition of cell proliferation measured after 72 hrs by MTT assay; assay type: functional, cell-based; settings: A549, 72 h; method in brief: as §1
PC-3 = assay: Anticancer activity against human PC3 cells assessed as inhibition of cell proliferation measured after 72 hrs by MTT assay; assay type: functional, cell-based; settings: PC-3, 72 h; method in brief: as §1
HeLa [4] = assay: Anticancer activity against human HeLa cells assessed as inhibition of cell proliferation measured after 72 hrs by MTT assay; assay type: functional, cell-based; method in brief: as §1
HeLa [5] = assay: Induction of apoptosis in human HeLa cells assessed as down regulation of Bcl-2 protein expression at 0.5 uM measured after 24 hrs by western blot analysis; assay type: functional, cell-based; method in brief: as §2
[6] = Toxicity in BALB/c nude mouse transfected with human HeLa cells assessed as kidney damage at 30 mg/kg/day, iv for 21 days by H&E staining based immunohistochemistry; assay type: organism-based; settings: in vivo, 504 h, time 21 day
Method in brief: (§3)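 HeLa xenografts were grown s.c. in male BALB/c nude mice, which received i.v. tail-vein doses once daily for 21 days in Tween 80/saline vehicle, with saline controls. After 3 weeks the mice were sacrificed. Organs from one mouse per group were fixed in 4% paraformaldehyde, paraffin-embedded and sectioned. Sections were dewaxed, stained with Harris hematoxylin and eosin-phloxine, and examined microscopically for histopathologic changes.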

[7] = Toxicity in BALB/c nude mouse transfected with human HeLa cells assessed as heart damage at 30 mg/kg/day, iv for 21 days by H&E staining based immunohistochemistry; assay type: organism-based; settings: in vivo, 504 h, time 21 day; method in brief: as §3
HeLa [8] = assay: Antitumor activity against human HeLa cells xenografted in BALB/c mouse assessed as inhibition of tumor volume at 30 mg/kg/day, iv administered for 21 days by caliper analysis; assay type: functional; settings: 504 h, time 21 day
Method in brief: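 Male BALB/c nude mice, five weeks old, 18-22 g. Inoculated subcutaneously in the right armpit with 1 × 10⁷ HeLa cells/0.1 mL. At 120-150 mm³, randomized to four groups of five. Once-daily tail-vein injection for 21 days in Tween 80/physiological saline; controls received saline. Tumor volume measured every 2 days by caliper, V = AB²/2.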

[9] = Toxicity in BALB/c nude mouse transfected with human HeLa cells assessed as spleen damage at 30 mg/kg/day, iv for 21 days by H&E staining based immunohistochemistry; assay type: organism-based; settings: in vivo, 504 h, time 21 day; method in brief: as §3
HeLa [10] = assay: Induction of intracellular reactive oxygen species generation in human HeLa cells at 0.5 uM measured after 24 hrs by DCFH-DA staining based flow cytometry (reference value: 6.47%); assay type: functional
HeLa [11] = assay: Induction of apoptosis in human HeLa cells assessed as early apoptotic cells at 0.5 uM measured after 24 hrs by Annexin-V-FITC and PI staining based flow cytometry (reference value: 2.58%); assay type: functional
Method in brief: (§4)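 HeLa cells were treated 24 h, washed twice in PBS and resuspended in binding buffer. Stained with annexin V-FITC and PI for 30 min in the dark at room temperature, then analysed by flow cytometry.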

[12] = Toxicity in BALB/c nude mouse transfected with human HeLa cells assessed as body weight changes at 30 mg/kg/day, iv for 21 days; assay type: organism-based; settings: in vivo, 504 h, time 21 day
Method in brief: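 Five-week-old male BALB/c nude mice (18-22 g) were inoculated s.c. in the right armpit with HeLa cells (1 × 10⁷ cells/0.1 mL/mouse). At a tumour volume of 120-150 mm³, mice were randomised, five per group. Dosing was i.v. via the tail vein once daily for 21 days, in Tween 80/physiological saline; controls got an equal volume of saline. Body weight was recorded every 2 days.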

HeLa [13] = assay: Induction of apoptosis in human HeLa cells assessed as cell membrane integrity loss, chromatin condensation and apoptotic body formation by measuring strengthened orange fluorescence intensity at 0.5 uM measured after 24 hrs by AO/EB dual staining based fluorescence microscopy; assay type: functional
HeLa [14] = assay: Induction of apoptosis in human HeLa cells assessed as necrotic cells at 0.5 uM measured after 24 hrs by Annexin-V-FITC and PI staining based flow cytometry (reference value: 0.956%); assay type: functional; method in brief: as §4
[15] = Toxicity in BALB/c nude mouse transfected with human HeLa cells assessed as lung damage at 30 mg/kg/day, iv for 21 days by H&E staining based immunohistochemistry; assay type: organism-based; settings: in vivo, 504 h, time 21 day; method in brief: as §3
HeLa [16] = assay: Induction of cell cycle arrest in human HeLa cells assessed as accumulation at G2/M phase at 0.5 uM measured after 24 hrs by propidium iodide/RNAse staining based flow cytometry (reference value: 10.7%); assay type: functional
HeLa [17] = assay: Induction of cell cycle arrest in human HeLa cells assessed as accumulation at G1 phase at 0.5 uM measured after 24 hrs by propidium iodide/RNAse staining based flow cytometry (reference value: 61.5%); assay type: functional
[18] = Toxicity in BALB/c nude mouse transfected with human HeLa cells assessed as liver damage at 30 mg/kg/day, iv for 21 days by H&E staining based immunohistochemistry; assay type: organism-based; settings: in vivo, 504 h, time 21 day; method in brief: as §3
HeLa [19] = assay: Induction of apoptosis in human HeLa cells assessed as upregulation of caspase-3 protein expression at 0.5 uM measured after 24 hrs by western blot analysis; assay type: functional, cell-based; method in brief: as §2
HeLa [20] = assay: Induction of apoptosis in human HeLa cells assessed as viable cells at 0.5 uM measured after 24 hrs by Annexin-V-FITC and PI staining based flow cytometry (reference value: 96.3%); assay type: functional; settings: read-out: Activity; method in brief: as §4
HeLa [21] = assay: Inhibition of cell migration in human HeLa cells at 0.5 uM measured after 24 hrs by wound healing assay (reference value: 61%); assay type: functional
Method in brief: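 Confluent HeLa monolayers were scratched with a pipette tip and washed with ice-cold PBS. Incubated 24 h at 37 °C in DMEM/10% FBS containing compound. Wounds were photographed at 0 and 24 h and migration distance measured manually.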

HeLa [22] = assay: Induction of apoptosis in human HeLa cells assessed as cell membrane integrity loss, chromatin condensation and apoptotic body formation by measuring reduction in green fluorescence intensity at 0.5 uM measured after 24 hrs by AO/EB dual staining based fluorescence microscopy; assay type: functional
HeLa [23] = assay: Induction of apoptosis in human HeLa cells assessed as mitochondrial membrane potential dissipation by measuring increase in green fluorescence intensity at 0.5 uM incubated for 24 hrs by JC-1 staining based fluorescence microscopic analysis; assay type: functional, cell-based
HeLa [24] = assay: Induction of cell cycle arrest in human HeLa cells assessed as accumulation at S phase at 0.5 uM measured after 24 hrs by propidium iodide/RNAse staining based flow cytometry (reference value: 27.8%); assay type: functional
HeLa [25] = assay: Induction of apoptosis in human HeLa cells assessed as late apoptotic cells at 0.5 uM measured after 24 hrs by Annexin-V-FITC and PI staining based flow cytometry (reference value: 0.199%); assay type: functional; method in brief: as §4
HeLa [26] = assay: Induction of apoptosis in human HeLa cells assessed as mitochondrial membrane potential dissipation at 0.5 uM incubated for 24 hrs by JC-1 staining based flow cytometry (reference value: 6.6%); assay type: functional
HeLa [27] = assay: Induction of apoptosis in human HeLa cells assessed as upregulation of Bax protein expression at 0.5 uM measured after 24 hrs by western blot analysis; assay type: functional, cell-based; method in brief: as §2
HeLa [28] = assay: Induction of apoptosis in human HeLa cells assessed as upregulation of PARP protein expression at 0.5 uM measured after 24 hrs by western blot analysis; assay type: functional, cell-based; method in brief: as §2

Cn1cc(C[C@@H](N)C(=O)O)c2ccccc21 [INDOXIMOD]
inhibition (HeLa [1]): Active
IC50 (HUVEC): > 100000 nM
inhibition (HeLa [2]): Active
Activity [3]: 17.8%
IC50 (A549): > 100000 nM
IC50 (PC-3): > 100000 nM
IC50 (HeLa [4]): > 100000 nM

COc1ccc(/C=C\c2cc(OC)c(OC)c(OC)c2)cc1OC(=O)[C@H](N)Cc1cn(C)c2ccccc12
IC50 (HUVEC): 2530 nM
inhibition (HeLa [2]): Active
IC50 (A549): 680 nM
IC50 (PC-3): 720 nM
IC50 (HeLa [4]): 430 nM

COc1ccc(/C=C/C(=O)c2cc(OC)c(OC)c(OC)c2)cc1OC(=O)CCC(=O)n1cc(C2CC(=O)NC2=O)c2cc(F)ccc21 (stereo not given)
IC50 (HUVEC): 4760 nM
IC50 (A549): 1280 nM
IC50 (PC-3): 1390 nM
IC50 (HeLa [4]): 370 nM

COc1ccc(/C=C/C(=O)c2cc(OC)c(OC)c(OC)c2)cc1OC(=O)c1cccc(Cn2cc(CCOC(=O)[C@H](N)Cc3cn(C)c4ccccc34)nn2)c1
IC50 (HUVEC): 3730 nM
IC50 (A549): 710 nM
IC50 (PC-3): 620 nM
IC50 (HeLa [4]): 480 nM

COc1ccc(/C=C/C(=O)c2cc(OC)c(OC)c(OC)c2)cc1O
IC50 (HUVEC): 1240 nM
IC50 (A549): 550 nM
IC50 (PC-3): 640 nM
IC50 (HeLa [4]): 350 nM

COc1ccc(/C=C\c2cc(OC)c(OC)c(OC)c2)cc1O [COMBRETASTATIN A4]
Activity (HeLa [5]): Active
Activity [6]: Non-Toxic
Activity [7]: Non-Toxic
inhibition in vivo at 30 mg/kg/day (HeLa [8]): 57.6%
Activity [9]: Non-Toxic
Activity (HeLa [10]): 21.8%
Activity (HeLa [11]): 25%
IC50 (HUVEC): 980 nM
Activity [12]: Non-Toxic
Activity (HeLa [13]): Active
inhibition (HeLa [2]): inactive
Activity (HeLa [14]): 1.44%
Activity [15]: Non-Toxic
IC50 (A549): 470 nM
Activity (HeLa [16]): 66.57%
Activity (HeLa [17]): 4.65%
Activity [18]: Non-Toxic
Activity (HeLa [19]): Active
viability at 0.5 µM (HeLa [20]): 63.3%
inhibition at 0.5 µM (HeLa [21]): 79%
IC50 (PC-3): 400 nM
Activity (HeLa [22]): Active
Activity (HeLa [23]): Active
Activity (HeLa [24]): 28.77%
IC50 (HeLa [4]): 210 nM
Activity (HeLa [25]): 10.3%
Activity (HeLa [26]): 54.2%
Activity (HeLa [27]): Active
Activity (HeLa [28]): Active

COc1ccc(/C=C\c2cc(OC)c(OC)c(OC)c2)cc1OC(=O)CCC(=O)n1cc(C2CC(=O)NC2=O)c2cc(F)ccc21 (stereo not given)
IC50 (HUVEC): 2270 nM
IC50 (A549): 450 nM
IC50 (PC-3): 620 nM
IC50 (HeLa [4]): 270 nM

COc1ccc(/C=C\c2cc(OC)c(OC)c(OC)c2)cc1OCCCOC(=O)[C@H](N)Cc1cn(C)c2ccccc12
IC50 (HUVEC): 3110 nM
inhibition (HeLa [2]): Active
IC50 (A549): 530 nM
IC50 (PC-3): 580 nM
IC50 (HeLa [4]): 330 nM

COc1ccc(/C=C\c2cc(OC)c(OC)c(OC)c2)cc1OC(=O)c1cccc(Cn2cc(CCOC(=O)CCC(=O)n3cc(C4CC(=O)NC4=O)c4cc(F)ccc43)nn2)c1 (stereo not given)
IC50 (HUVEC): 4490 nM
IC50 (A549): 950 nM
IC50 (PC-3): 850 nM
IC50 (HeLa [4]): 390 nM

COc1ccc(/C=C/C(=O)c2cc(OC)c(OC)c(OC)c2)cc1OC(=O)c1cccc(Cn2cc(CCOC(=O)CCC(=O)n3cc(C4CC(=O)NC4=O)c4cc(F)ccc43)nn2)c1 (stereo not given)
IC50 (HUVEC): 7190 nM
IC50 (A549): 970 nM
IC50 (PC-3): 1560 nM
IC50 (HeLa [4]): 490 nM
